{
  "source": "paper PMC4339026",
  "about": "(Biopolymers, 2014)",
  "format_in_all_cases": "biochemical",
  "key": {"MMP-14": {"target": "MMP-14 (Homo sapiens, UniProt P50281)", "test": "Selectivity testing against zinc metalloproteases: MMP-14", "details": "read-out: IC50 MMP-14; n = 3 Mean ± SD"}, "meprin α": {"target": "T1, meprin α (Homo sapiens, UniProt Q16819)", "T1 sequence (Q16819 66-653 limits assumed)": "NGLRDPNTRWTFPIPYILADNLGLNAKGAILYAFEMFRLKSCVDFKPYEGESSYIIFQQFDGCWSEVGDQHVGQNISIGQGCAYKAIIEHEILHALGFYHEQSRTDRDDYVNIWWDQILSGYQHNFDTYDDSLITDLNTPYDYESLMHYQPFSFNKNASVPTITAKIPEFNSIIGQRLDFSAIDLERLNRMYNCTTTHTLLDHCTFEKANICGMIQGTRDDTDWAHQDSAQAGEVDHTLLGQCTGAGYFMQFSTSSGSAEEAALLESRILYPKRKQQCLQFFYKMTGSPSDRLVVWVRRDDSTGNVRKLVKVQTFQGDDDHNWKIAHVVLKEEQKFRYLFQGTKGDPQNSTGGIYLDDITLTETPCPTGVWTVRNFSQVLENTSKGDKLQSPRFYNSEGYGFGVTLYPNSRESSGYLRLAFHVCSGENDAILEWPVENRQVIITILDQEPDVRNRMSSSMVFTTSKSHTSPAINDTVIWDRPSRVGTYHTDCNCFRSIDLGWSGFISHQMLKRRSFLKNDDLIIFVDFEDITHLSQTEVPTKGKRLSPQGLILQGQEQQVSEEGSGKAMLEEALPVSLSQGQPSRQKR", "test": "Meprin α HTS FRET assay, dose response", "details": "read-out: IC50 Meprin α; selectivity testing; n = 3 Mean ± SD", "summary_of_the_method": "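Recombinant human Strep-tagged meprin α was expressed in baculovirus-infected BTI-TN-5B1-4 cells, trypsin-activated, then freed of trypsin. It was used as a 2x solution at 2.6 nM in 50 mM Hepes, 0.01% Brij-35, pH 7.5. Test compound was pre-incubated 30 min at RT, then 2x (MCA)-YVADAPK-(K-ε-DNP) at 20 μM was added for 1 h at RT. Read at ex 324/em 393 nm. 3-fold dilutions in quadruplicate; 4-parameter fit; 0.1% or 1.0% DMSO.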"}, "MMP-13": {"target": "MMP-13 (Homo sapiens, UniProt P45452)", "test": "Selectivity testing against zinc metalloproteases: MMP-13", "details": "read-out: IC50 MMP-13; n = 3 Mean ± SD"}, "MMP-8": {"target": "MMP-8 (Homo sapiens, UniProt P22894)", "sequence (P22894 101-467, species assumed)": "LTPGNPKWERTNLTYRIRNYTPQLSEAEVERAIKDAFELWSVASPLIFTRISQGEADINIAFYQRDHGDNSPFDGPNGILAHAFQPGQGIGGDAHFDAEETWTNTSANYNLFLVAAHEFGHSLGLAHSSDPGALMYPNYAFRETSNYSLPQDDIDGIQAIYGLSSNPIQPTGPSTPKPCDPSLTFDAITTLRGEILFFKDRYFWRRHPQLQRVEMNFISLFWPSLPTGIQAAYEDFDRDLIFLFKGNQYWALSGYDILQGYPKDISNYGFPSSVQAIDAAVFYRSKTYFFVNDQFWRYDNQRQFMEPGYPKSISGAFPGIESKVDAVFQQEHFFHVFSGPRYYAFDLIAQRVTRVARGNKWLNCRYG", "test": "Selectivity testing against zinc metalloproteases: MMP-8", "details": "read-out: IC50 MMP-8; n = 3 Mean ± SD"}, "MMP-9": {"target": "MMP-9 (Homo sapiens, UniProt P14780)", "sequence (P14780 94-707, species assumed)": "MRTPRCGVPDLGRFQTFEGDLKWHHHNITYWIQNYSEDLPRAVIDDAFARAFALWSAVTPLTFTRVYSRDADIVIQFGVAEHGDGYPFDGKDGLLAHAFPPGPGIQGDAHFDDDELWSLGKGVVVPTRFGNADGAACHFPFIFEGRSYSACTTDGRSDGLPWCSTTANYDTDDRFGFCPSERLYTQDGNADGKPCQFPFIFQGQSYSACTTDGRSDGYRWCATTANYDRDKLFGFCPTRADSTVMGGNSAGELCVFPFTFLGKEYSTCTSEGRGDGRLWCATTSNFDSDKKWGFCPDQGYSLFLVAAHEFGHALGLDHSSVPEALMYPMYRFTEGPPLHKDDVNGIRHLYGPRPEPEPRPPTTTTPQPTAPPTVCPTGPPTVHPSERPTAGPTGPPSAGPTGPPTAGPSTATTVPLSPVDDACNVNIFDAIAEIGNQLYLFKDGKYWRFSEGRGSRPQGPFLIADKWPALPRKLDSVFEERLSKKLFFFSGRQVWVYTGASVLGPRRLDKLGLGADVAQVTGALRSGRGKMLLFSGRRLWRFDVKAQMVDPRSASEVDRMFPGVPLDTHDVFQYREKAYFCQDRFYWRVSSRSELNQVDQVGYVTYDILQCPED", "test": "Selectivity testing against zinc metalloproteases: MMP-9", "details": "read-out: IC50 MMP-9; n = 3 Mean ± SD"}, "meprin β [1]": {"target": "T2, meprin β (Homo sapiens, UniProt Q16820)", "T2 sequence (Q16820 62-614 limits assumed)": "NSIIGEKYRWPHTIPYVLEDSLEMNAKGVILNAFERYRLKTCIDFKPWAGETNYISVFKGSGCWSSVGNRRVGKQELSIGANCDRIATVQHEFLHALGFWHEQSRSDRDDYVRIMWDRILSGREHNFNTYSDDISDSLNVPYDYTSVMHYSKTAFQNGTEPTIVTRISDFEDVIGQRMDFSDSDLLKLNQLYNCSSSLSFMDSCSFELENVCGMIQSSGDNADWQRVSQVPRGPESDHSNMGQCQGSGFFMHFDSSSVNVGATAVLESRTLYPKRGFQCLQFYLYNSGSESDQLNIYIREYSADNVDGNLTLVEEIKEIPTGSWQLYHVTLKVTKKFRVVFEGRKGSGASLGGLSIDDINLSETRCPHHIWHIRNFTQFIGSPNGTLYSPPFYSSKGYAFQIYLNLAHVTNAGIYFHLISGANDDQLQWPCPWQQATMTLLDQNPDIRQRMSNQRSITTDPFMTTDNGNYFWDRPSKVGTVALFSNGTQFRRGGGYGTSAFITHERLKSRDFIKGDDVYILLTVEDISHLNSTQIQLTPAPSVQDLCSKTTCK", "test": "Meprin β HTS FRET assay, dose response", "summary_of_the_method": "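Trypsin-activated meprin β (trypsin removed on immobilized ovomucoid) in 50 mM Hepes, 0.01% Brij-35, pH 7.5, added as 2x (0.15 nM) solution. Pin-transferred inhibitor was preincubated 30 min at RT. 2x (20 μM) (MCA)-EDEDED-(K-ε-DNP) was then added, run 1 h at RT, and read at ex 324/em 393 nm. A 3-fold dilution series was run in quadruplicate, and % inhibition was fitted with a 4-parameter equation. DMSO final was 0.1% or 1.0%.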"}, "ADAM17": {"target": "ADAM17 (Homo sapiens, UniProt P78536)", "sequence (P78536 215-824, species assumed)": "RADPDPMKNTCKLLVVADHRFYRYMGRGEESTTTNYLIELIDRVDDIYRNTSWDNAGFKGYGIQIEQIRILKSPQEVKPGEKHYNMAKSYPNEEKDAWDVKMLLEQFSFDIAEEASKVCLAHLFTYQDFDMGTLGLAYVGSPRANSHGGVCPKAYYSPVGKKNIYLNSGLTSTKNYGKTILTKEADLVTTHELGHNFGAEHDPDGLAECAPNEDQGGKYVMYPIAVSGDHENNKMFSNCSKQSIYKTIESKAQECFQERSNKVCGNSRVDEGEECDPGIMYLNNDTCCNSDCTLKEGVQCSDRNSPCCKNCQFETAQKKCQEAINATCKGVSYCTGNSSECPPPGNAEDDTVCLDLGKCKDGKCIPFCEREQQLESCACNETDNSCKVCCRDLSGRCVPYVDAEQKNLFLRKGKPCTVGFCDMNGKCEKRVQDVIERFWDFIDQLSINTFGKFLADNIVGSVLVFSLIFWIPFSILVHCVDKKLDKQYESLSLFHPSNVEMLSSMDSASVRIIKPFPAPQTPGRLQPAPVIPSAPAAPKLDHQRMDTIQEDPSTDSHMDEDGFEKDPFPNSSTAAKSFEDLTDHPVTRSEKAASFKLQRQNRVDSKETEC", "test": "Selectivity testing against zinc metalloproteases: ADAM17", "details": "read-out: IC50 ADAM17; n = 3 Mean ± SD"}, "meprin β [2]": {"target": "T2, meprin β", "test": "Meprin β inhibition kinetics / enzyme kinetics", "summary_of_the_method": "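Trypsin-activated meprin β at 1 nM was run with (MCA)-EDEDED-(K-ε-DNP) 0.5–25 μM plus varying inhibitor concentrations in 50 mM Hepes, 0.01% Brij-35, pH 7.5, at 25 °C. Fluorescence was read at ex 324/em 393 nm. Rates came from the linear portion of the progress curves. Ki and Ki′ came from nonlinear regression with a mixed-inhibition model. Mechanism came from the alpha parameter and was checked with Lineweaver-Burk plots.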"}, "MMP-2": {"target": "T3, MMP-2 (Homo sapiens, UniProt P08253)", "T3 sequence (P08253 110-660)": "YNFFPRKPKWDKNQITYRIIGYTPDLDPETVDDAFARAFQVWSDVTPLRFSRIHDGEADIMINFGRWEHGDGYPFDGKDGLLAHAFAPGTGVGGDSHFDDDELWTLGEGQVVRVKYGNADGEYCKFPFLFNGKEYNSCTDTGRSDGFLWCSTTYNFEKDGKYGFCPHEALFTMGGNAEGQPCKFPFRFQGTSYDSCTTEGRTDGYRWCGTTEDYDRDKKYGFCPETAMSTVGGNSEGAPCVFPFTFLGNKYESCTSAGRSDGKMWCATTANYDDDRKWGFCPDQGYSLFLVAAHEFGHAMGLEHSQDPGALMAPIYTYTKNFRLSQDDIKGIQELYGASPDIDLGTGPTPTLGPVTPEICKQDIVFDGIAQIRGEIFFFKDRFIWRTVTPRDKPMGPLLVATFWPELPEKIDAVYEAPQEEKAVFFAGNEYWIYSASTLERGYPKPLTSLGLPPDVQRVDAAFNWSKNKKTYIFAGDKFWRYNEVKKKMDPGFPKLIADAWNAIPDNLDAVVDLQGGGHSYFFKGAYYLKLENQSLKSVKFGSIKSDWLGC", "test": "Selectivity testing against zinc metalloproteases: MMP-2", "details": "read-out: IC50 MMP-2; n = 3 Mean ± SD"}},
  "note": "Entries after “also recorded” stand apart in the source; their conditions may differ.",
  "data": [
    {"smiles": "O=C(Nc1cc(C(=O)Nc2ccc(S(=O)(=O)O)cc2S(=O)(=O)O)cc(C(=O)Nc2ccc(S(=O)(=O)O)cc2S(=O)(=O)O)c1)Nc1cc(C(=O)Nc2ccc(S(=O)(=O)O)cc2S(=O)(=O)O)cc(C(=O)Nc2ccc(S(=O)(=O)O)cc2S(=O)(=O)O)c1", "note": "[NF449, 4,4′,4″,4‴-[Carbonyl-bis[imino-5,1,3-benzenetriylbis-(carbonyl-imino)]]tetrakis(benzene-1,3-disulfonic acid)]", "values": [
      {"measurement": "IC50", "setting": "MMP-14", "value": "18 ± 1.5", "unit": "µM"},
      {"measurement": "IC50", "setting": "meprin α", "value": "> 100", "unit": "µM"},
      {"measurement": "IC50", "setting": "MMP-13", "value": "40 ± 3", "unit": "µM"},
      {"measurement": "IC50", "setting": "MMP-8", "value": "1 ± 0.1", "unit": "µM"},
      {"measurement": "IC50", "setting": "MMP-9", "value": "8.6 ± 0.7", "unit": "µM"},
      {"measurement": "meprin β dose response behaviour", "setting": "meprin β [1]; dose response experiment, data not shown", "value": "did not exhibit the same effect"},
      {"measurement": "potency differential meprin β versus meprin α", "setting": "meprin β [1]; ratio of IC50 values", "value": "> 1000", "unit": "fold"},
      {"measurement": "selectivity ratio meprin β versus MMP-8", "setting": "meprin β [1]; ratio of IC50 values", "value": "approximately 12 fold"},
      {"measurement": "IC50", "setting": "meprin β [1]; read-out: IC50 Meprin β, selectivity testing, n = 3 Mean ± SD", "value": "0.07 ± 0.005", "unit": "µM"},
      {"measurement": "IC50", "setting": "ADAM17", "value": "4.6 ± 0.3", "unit": "µM"},
      {"measurement": "Ki lower than IC50, fold", "setting": "meprin β [2]; meprin β Ki versus HTS IC50", "value": 3, "unit": "fold"},
      {"measurement": "α = Ki/Ki′", "setting": "meprin β [2]; mixed-model inhibition, non-linear regression", "value": "3.6 ± 4.3"},
      {"measurement": "mechanism of inhibition of meprin β", "setting": "meprin β [2]; non-linear regression and Lineweaver-Burke plots", "value": "mixed competitive/non-competitive inhibition modality; also recorded: competitive mechanism with elements of non-competitive inhibition"},
      {"measurement": "Ki", "setting": "meprin β [2]; read-out: Ki meprin β, substrate (MCA)-EDEDED-(K-ε-DNP), mixed inhibition model", "value": "0.022 ± 0.0096", "unit": "µM"},
      {"measurement": "IC50", "setting": "MMP-2", "value": "6 ± 0.5", "unit": "µM"}
    ]}
  ]
}
